Measured values published in PMC8753982 (ACS chemical neuroscience, 2019).
Entries after “also recorded” stand apart in the source; their conditions may differ. One block for each compound: values may come before it.

Tests used:
[1] = biological target: T1, endogenous mGlu5 in striatal neurons (Rattus norvegicus, UniProt P31424); experiment: Single cell Ca2+ imaging; assay type: cell-based; settings: for effect on Quis-mediated Ca2+ responses (intracellular mGlu5): compound at 1, 5, 10 μM; for effect on single cell intracellular responses at 10-fold IC50: at 10-fold their IC50 values (refs 20, 25)
Procedure, shortened: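 Primary striatal cultures from 1-day-old neonatal rat pups, on gridded glass dishes, loaded with 5 μM Oregon Green 488 BAPTA-AM. Cultures were preincubated with 20 μM CPCCOEt (mGlu1 antagonist) plus 25 μM AMPA receptor antagonist, then imaged by confocal microscopy during agonist (Quis 10 μM) and NAM (1, 5, 10 μM) exposure. Signals were taken as fractional fluorescence change over basal and normalized to Quis response (% Quis).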

[2] = biological target: mGlu5 (mGlu5/HEK stable cell line) (Rattus norvegicus, UniProt P31424); experiment: Fluorescence-based Ca2+ flux assay with a microplate reader; assay type: cell-based; settings: for LLE: LLE = pIC50 − log P (consensus log Po/w Table 1, IC50 Table 3)
[3] = biological target: T1, endogenous mGlu5 in striatal neurons; experiment: as above; assay type: cell-based
[4] = biological target: T2, endogenous mGlu5 in hippocampal neurons (Rattus norvegicus, UniProt P31424); experiment: as above; assay type: cell-based
[5] = biological target: endogenous mGlu5 in cortical neurons (Rattus norvegicus, UniProt P31424); experiment: as above; assay type: cell-based
mGlu5 (mGlu5/HEK cells) = experiment: Single cell Ca2+ imaging; assay type: cell-based; settings: for effect on DHPG-induced oscillatory Ca2+ response: DHPG 100 μM, NAM applied after agonist at 1, 5, 10 μM; for effect of NAM pretreatment on DHPG or Quis-mediated Ca2+ responses: DHPG 100 μM or Quis 10 μM
mGlu5 = settings: read-out: published IC50; cited from earlier work
[6] = test system: mGlu5 (mGlu5/HEK stable cell line); experiment: Fluorescence-based Ca2+ flux assay with a microplate reader; assay type: cell-based; settings: LLE = pIC50 − log P (consensus log Po/w Table 1, IC50 Table 3)
[7] = biological target: T2, endogenous mGlu5 in hippocampal neurons; experiment: Single cell Ca2+ imaging; assay type: cell-based; settings: pretreatment 1 μM, Quis 10 μM

T2 sequence (P31424 21-1203): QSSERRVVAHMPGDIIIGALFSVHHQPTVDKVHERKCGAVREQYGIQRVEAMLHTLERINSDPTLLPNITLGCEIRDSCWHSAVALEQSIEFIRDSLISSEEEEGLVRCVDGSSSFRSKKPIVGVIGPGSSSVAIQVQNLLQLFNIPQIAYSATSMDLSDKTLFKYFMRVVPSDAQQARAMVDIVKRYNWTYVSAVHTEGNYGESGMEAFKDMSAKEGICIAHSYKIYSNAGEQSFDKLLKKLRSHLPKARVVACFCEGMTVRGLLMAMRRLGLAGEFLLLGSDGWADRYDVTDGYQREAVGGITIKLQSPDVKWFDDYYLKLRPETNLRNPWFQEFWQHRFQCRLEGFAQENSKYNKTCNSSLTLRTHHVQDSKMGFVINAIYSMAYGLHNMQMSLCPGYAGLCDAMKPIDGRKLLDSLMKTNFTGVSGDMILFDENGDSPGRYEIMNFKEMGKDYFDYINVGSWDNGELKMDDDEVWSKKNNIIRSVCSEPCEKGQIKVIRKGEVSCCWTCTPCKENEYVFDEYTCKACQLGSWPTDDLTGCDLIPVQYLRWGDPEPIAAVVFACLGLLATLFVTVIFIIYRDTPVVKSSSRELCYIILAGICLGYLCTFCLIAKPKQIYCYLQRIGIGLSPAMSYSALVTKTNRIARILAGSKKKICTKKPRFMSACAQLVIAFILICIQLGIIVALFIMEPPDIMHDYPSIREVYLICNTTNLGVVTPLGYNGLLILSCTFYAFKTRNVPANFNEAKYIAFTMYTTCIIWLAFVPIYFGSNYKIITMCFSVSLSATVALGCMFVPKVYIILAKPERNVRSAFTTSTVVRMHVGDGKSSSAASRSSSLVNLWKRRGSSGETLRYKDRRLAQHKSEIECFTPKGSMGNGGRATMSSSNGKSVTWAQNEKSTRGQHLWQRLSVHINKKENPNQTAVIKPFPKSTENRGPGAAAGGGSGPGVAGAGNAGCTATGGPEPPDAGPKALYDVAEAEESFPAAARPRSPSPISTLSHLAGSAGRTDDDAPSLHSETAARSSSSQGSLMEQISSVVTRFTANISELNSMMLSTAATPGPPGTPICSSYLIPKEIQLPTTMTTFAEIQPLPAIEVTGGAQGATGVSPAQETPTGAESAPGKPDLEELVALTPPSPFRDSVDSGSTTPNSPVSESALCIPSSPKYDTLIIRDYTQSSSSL
endogenous mGlu5 in cortical neurons, sequence (P31424 21-1203): as above
T1 sequence (P31424 21-1203): as above
mGlu5 (mGlu5/HEK stable cell line) (Rattus norvegicus, UniProt P31424), sequence (P31424 21-1203): as above
mGlu5 (mGlu5/HEK stable cell line), sequence (P31424 21-1203): as above

LLE [6]: 4.29 | IC50 [3]: 3560 ± 520 nM | IC50 [4]: 96.2 ± 17.8 nM | IC50 [5]: 380 ± 78 nM | effect on single cell intracellular responses at 10-fold IC50 [1]: did not block | effect on Quis-mediated Ca2+ responses (intracellular mGlu5) ([1]; striatal neurons, Quis 10 μM): less effective
Compound: C[C@@H](Oc1nnc(-c2ccncc2)n1C)c1cc(-c2cccc(Cl)c2)on1 [AZD2066, 4-[5-[(1R)-1-[5-(3-chlorophenyl)-3-isoxazolyl]ethoxy]-4-methyl-4H-1,2,4-triazol-3-yl]pyridine]
effect on DHPG-induced oscillatory Ca2+ response (mGlu5 (mGlu5/HEK cells)): blocked | effect of NAM pretreatment on DHPG or Quis-mediated Ca2+ responses (mGlu5 (mGlu5/HEK cells)): completely blocked

maximum DHPG-induced Ca2+ increase, % of the Quis-induced response ([3]; plate reader, cell type not given): 15–20%
Compound: N[C@H](C(=O)O)c1cc(O)cc(O)c1 [DHPG, (S)-3,5-dihydroxyphenylglycine]

LLE [2]: 5.50 | IC50 [3]: 2930 ± 480 nM | fold shift of IC50 between mGlu5/HEK cells and striatal cultures [3]: 16 fold | IC50 [4]: 442 ± 150 nM | IC50 [5]: 807 ± 53.5 nM | LLE ([5]; cortical, LLE = pIC50 − log P (consensus log Po/w Table 1, IC50 Table 3)): 2.94 | effect on Quis-induced Ca2+ response at 1 μM NAM [7]: less effective | effect on single cell intracellular responses at 10-fold IC50 [1]: did not block | effect on Quis-mediated Ca2+ responses (intracellular mGlu5) ([1]; striatal neurons, Quis 10 μM): less effective | effect on Quis-induced Ca2+ response at 1 μM NAM ([1]; striatal, pretreatment 1 μM, Quis 10 μM): less effective
Compound: CN1CC(=O)N=C1NC(=O)Nc1cccc(Cl)c1 [Fenobam, N-(3-chlorophenyl)-N′-(4,5-dihydro-1-methyl-4-oxo-1H-imidazol-2-yl)urea]
effect on DHPG-induced oscillatory Ca2+ response (mGlu5 (mGlu5/HEK cells)): blocked | effect on Quis-induced Ca2+ response at 1 μM NAM (mGlu5 (mGlu5/HEK cells); pretreatment 1 μM, Quis 10 μM): less effective | effect of NAM pretreatment on DHPG or Quis-mediated Ca2+ responses (mGlu5 (mGlu5/HEK cells)): completely blocked

LLE [6]: 4.59 | IC50 [3]: 62 ± 17.5 nM | IC50 [4]: 8.97 ± 3.4 nM | IC50 [5]: 80.2 ± 16.8 nM | fold difference of potency in cortical neurons versus HEK cells [5]: 45 fold
Compound: Cc1nc(C#Cc2ccnc(Cl)c2)c(C)n1-c1ccc(F)cc1 [RG7090, 2-chloro-4-((1-(4-fluorophenyl)-2,5-dimethyl-1H-imidazol-4-yl)ethynyl)pyridine]
effect on DHPG-induced oscillatory Ca2+ response (mGlu5 (mGlu5/HEK cells)): blocked | effect of NAM pretreatment on DHPG or Quis-mediated Ca2+ responses (mGlu5 (mGlu5/HEK cells)): completely blocked | effect on Quis-mediated Ca2+ responses (intracellular mGlu5) ([1]; striatal neurons, Quis 10 μM): most effective; also recorded: very effective

Further lines, the compound ahead of its results:

Compound: NC(CC1c2ccccc2Sc2ccccc21)(C(=O)O)C1CC(C(=O)O)C1 (mixture of isomers) [LY393053, 2-Amino-2-(3-cis/trans-carboxycyclobutyl)-3-(9H-thioxanthen-9-yl) propionic acid]
effect on Quis-mediated Ca2+ responses (intracellular mGlu5) ([1]; striatal neurons, Quis 10 μM): neither 5MPEP,[34] a neutral allosteric modulator, nor LY393053 affected Quis-induced Ca^2+ rises

Compound: Cc1cccnc1C#Cc1ccccc1 [5MPEP, 5-methyl-6-(phenylethynyl)-pyridine]
effect on Quis-mediated Ca2+ responses (intracellular mGlu5) ([1]; striatal neurons, Quis 10 μM): neither 5MPEP,[34] a neutral allosteric modulator, nor LY393053 affected Quis-induced Ca^2+ rises

Compound: COC(=O)N1CC[C@@H]2[C@H]1CCC[C@@]2(O)C#Cc1cccc(C)c1 [AFQ056, methyl (3aR,4S,7aR)-4-hydroxy-4-[(3-methylphenyl)ethynyl]octahydro-1H-indole-1-carboxylate]
LLE [2]: 4.57 | IC50 [3]: 9440 ± 3780 nM | fold shift of IC50 between mGlu5/HEK cells and striatal cultures [3]: 250 fold | IC50 [4]: 257 ± 27.4 nM | IC50 [5]: 270 ± 73 nM | effect on DHPG-induced oscillatory Ca2+ response (mGlu5 (mGlu5/HEK cells)): inhibited; also recorded: blocked | effect on Quis-induced Ca2+ response (mGlu5 (mGlu5/HEK cells); Quis 10 μM, NAM at 1, 5, 10 μM): inhibited; also recorded: blocked | effect of NAM pretreatment on DHPG or Quis-mediated Ca2+ responses (mGlu5 (mGlu5/HEK cells)): completely blocked | effect on Quis-mediated Ca2+ responses (intracellular mGlu5) ([1]; striatal neurons, Quis 10 μM): neither 1, 5, nor 10 μM AFQ056 blocked Quis-mediated Ca^2+ responses; also recorded: did not completely block; also recorded: fails to block | effect on DHPG-induced Ca2+ response ([1]; striatal neurons, pre- or post-treatment, cell-surface only agonist DHPG): blocked | IC50 (mGlu5): 30 nM

Compound: Cc1cccc(C#Cc2ccccc2)n1 [MPEP, 2-methyl-6-(phenylethynyl)pyridine]
effect on DHPG-induced oscillatory Ca2+ response (mGlu5 (mGlu5/HEK cells)): blocked | effect of NAM pretreatment on DHPG or Quis-mediated Ca2+ responses (mGlu5 (mGlu5/HEK cells)): completely blocked

Compound: N[C@@H](Cn1oc(=O)[nH]c1=O)C(=O)O [Quis, Quisqualate]
Quis EC80 [2]: 125 ± 32.3 nM | EC50 [3]: 1310 ± 360 nM | fold difference in EC50 between the cortical and hippocampal neurons and the striatum, respectively ([3]; Quis): 8–10 fold | fold difference in the EC50 for Quis in HEK cells versus striatal neurons ([3]; mGlu5/HEK versus endogenous mGlu5-expressing striatal neurons): 42 fold | Quis EC80 ([3]; striatal): 5250 ± 1430 nM | difference in EC50 between cell surface and intracellular mGlu5 ([3]; striatum, Quis with versus without LY393053 20 μM): no difference in EC50 | EC50 [4]: 122 ± 12.1 nM | Quis EC80 ([4]; hippocampal): 515 ± 51.4 nM | fold difference in potency, Quis with versus without LY393053 ([4]; hippocampus, LY393053 20 μM): ~1.8 fold | EC50 [5]: 168 ± 55.8 nM | fold difference in potency, Quis with versus without LY393053 ([5]; cortex, LY393053 20 μM): ~1.8 fold | Quis EC80 ([5]; cortical): 670 ± 223 nM
